Results: ChEMBL document CHEMBL1125520, “Improved brain delivery of AZT using a glycosyl phosphotriester prodrug” (1992)

Assays:
Mus musculus [1] = assay: In Vivo detection in Mice plasma after oral administration of 41.63 mg/kg detected in the form of AZT phosphodiester 2 after 48 hr; format: functional, organism-based; parameters: dose 41.63 mg/kg
Mus musculus [2] = assay: In Vivo detection in Mice brains after oral administration of 41.63 mg/kg detected in the form of AZT after 2 hr; format: functional
Mus musculus [3] = species on record: Mus musculus; assay: In Vitro detection by Gray and Whittaker method for % of internalization by comparing with external nucleoside of 2000 nM/g; format: functional
Method in brief: (§1)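 Crude synaptosomes from three mouse brains were prepared by Gray–Whittaker homogenization in 10% sucrose buffered with 5 mM Tris-HCl, pH 7.4. The 7000g pellet was resuspended and incubated with each nucleoside at 3 mM for 15 min at 37 °C, stopped by cold 10-fold dilution and washed twice. Internal nucleoside was extracted in acetonitrile–water (3:1) and measured by HPLC.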

Mus musculus [4] = assay: In Vivo detection in Mice plasma after oral administration of 41.63 mg/kg detected in the form of AZT phosphodiester 2 after 8 hr; format: functional, organism-based; parameters: dose 41.63 mg/kg
Mus musculus [5] = assay: In Vivo detection in Mice brains after oral administration of 41.63 mg/kg detected in the form of AZT phosphodiester 2 after 0.5 hr; format: functional
Mus musculus [6] = assay: In Vivo detection in Mice plasma after oral administration of 41.63 mg/kg detected in the form of AZT 5`-P after 24 hr; format: functional, organism-based; parameters: dose 41.63 mg/kg
Mus musculus [7] = assay: In Vivo detection of total AZT in Mice plasma after oral administration of 41.63 mg/kg after 1 hr; format: functional, organism-based; parameters: dose 41.63 mg/kg
Method in brief: (§2)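 Male Swiss mice (18–20 g, six weeks old) given the test substance or vehicle ([…]) by gavage as a 3 mM solution (1.5 µmol/mouse). Aortic blood was collected into heparinized tubes at 0.5–48 h and centrifuged at 13000g for 10 min. Plasma was stored at -22 °C and analysed by HPLC. Three mice were used per time point, in triplicate. Values were not corrected for recovery.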

Mus musculus [8] = assay: In Vivo detection in Mice brains after oral administration of 41.63 mg/kg detected in the form of AZT after 4 hr; format: functional
Mus musculus [9] = assay: In Vivo detection of total AZT in Mice brains after oral administration of 41.63 mg/kg after 4 hr; format: functional
Method in brief: (§3)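 Male Swiss mice (18–20 g) dosed orally with a 3 mM solution in […] vehicle; decapitated at 0.5–48 h. Brains were homogenized in acetonitrile-water (3:1), centrifuged at 6000g for 40 min at 4 °C, lyophilized, redissolved in water and filtered (0.45 µm). Reversed-phase C18 column-switching HPLC with diode-array detection; standard spiking; vehicle-fed controls. Three mice per point, triplicates.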

Mus musculus [10] = assay: In Vivo detection in Mice plasma after oral administration of 41.63 mg/kg detected in the form of AZT phosphodiester 2 after 4 hr; format: functional, organism-based; parameters: dose 41.63 mg/kg
Mus musculus [11] = assay: In Vivo detection in Mice brains after oral administration of 41.63 mg/kg detected in the form of AZT 5`-P after 4 hr; format: functional
Mus musculus [12] = assay: In Vivo detection in Mice brains after oral administration of 41.63 mg/kg detected in the form of AZT 5`-P after 24 hr; format: functional
Mus musculus [13] = assay: In Vivo detection in Mice brains after oral administration of 41.63 mg/kg detected in the form of AZT phosphodiester 2 after 1 hr; format: functional
Mus musculus [14] = assay: In Vivo detection of total AZT in Mice brains after oral administration of 41.63 mg/kg after 1 hr; format: functional; method in brief: as §3
Mus musculus [15] = assay: In Vivo detection in Mice plasma after oral administration of 41.63 mg/kg detected in the form of AZT 5`-P after 8 hr; format: functional, organism-based; parameters: dose 41.63 mg/kg
Mus musculus [16] = assay: In Vivo detection of total AZT in Mice plasma after oral administration of 41.63 mg/kg after 48 hr; format: functional, organism-based; parameters: dose 41.63 mg/kg; method in brief: as §2
Mus musculus [17] = species on record: Mus musculus; assay: In Vitro detection by Gray and Whittaker method for the total internal nucleoside; format: functional; method in brief: as §1
Mus musculus [18] = assay: In Vivo detection in Mice plasma after oral administration of 41.63 mg/kg detected in the form of AZT phosphodiester 2 after 1 hr; format: functional, organism-based; parameters: dose 41.63 mg/kg
Mus musculus [19] = assay: In Vivo detection of total AZT in Mice plasma after oral administration of 41.63 mg/kg after 24 hr; format: functional, organism-based; parameters: dose 41.63 mg/kg; method in brief: as §2
Mus musculus [20] = assay: In Vivo detection in Mice brains after oral administration of 58.33 mg/kg detected in the form of AZT 5`-P after 48 hr; format: functional
Mus musculus [21] = assay: In Vivo detection in Mice brains after oral administration of 58.33 mg/kg detected in the form of AZT 5`-P after 0.5 hr; format: functional
Mus musculus [22] = assay: In Vivo detection in Mice brains after oral administration of 58.33 mg/kg detected in the form of AZT phosphodiester 3 after 2 hr; format: functional
Mus musculus [23] = assay: In Vivo detection of total AZT in Mice brains after oral administration of 58.33 mg/kg after 1 hr; format: functional; method in brief: as §3
Mus musculus [24] = assay: In Vivo detection in Mice plasma after oral administration of 58.33 mg/kg detected in the form of AZT phosphodiester 2 after 4 hr; format: functional, organism-based; parameters: dose 58.33 mg/kg; method in brief: as §2
Mus musculus [25] = assay: In Vivo detection of total AZT in Mice brains after oral administration of 58.33 mg/kg after 24 hr; format: functional; method in brief: as §3
Mus musculus [26] = assay: In Vivo detection in Mice brains after oral administration of 58.33 mg/kg detected in the form of AZT 5`-P after 24 hr; format: functional
Mus musculus [27] = assay: In Vivo detection in Mice brains after oral administration of 58.33 mg/kg detected in the form of AZT phosphodiester 3 after 0.5 hr; format: functional
Mus musculus [28] = species on record: Mus musculus; assay: Concentration of external nucleoside in mouse brain; format: functional; method in brief: as §1
Mus musculus [29] = assay: In Vivo detection of total AZT in Mice plasma after oral administration of 58.33 mg/kg after 48 hr; format: functional, organism-based; parameters: dose 58.33 mg/kg; method in brief: as §2
Mus musculus [30] = assay: In Vivo detection in Mice plasma after oral administration of 58.33 mg/kg detected in the form of AZT 5`-P after 2 hr; format: functional, organism-based; parameters: dose 58.33 mg/kg
Mus musculus [31] = assay: In Vivo detection in Mice plasma after oral administration of 58.33 mg/kg detected in the form of AZT phosphodiester 3 after 1 hr; format: functional, organism-based; parameters: dose 58.33 mg/kg; method in brief: as §2
Mus musculus [32] = assay: In Vivo detection in Mice brains after oral administration of 58.33 mg/kg detected in the form of AZT after 24 hr; format: functional
Mus musculus [33] = assay: In Vivo detection in Mice plasma after oral administration of 58.33 mg/kg detected in the form of AZT after 48 hr; format: functional, organism-based; parameters: dose 58.33 mg/kg; method in brief: as §2
Mus musculus [34] = assay: In Vivo detection in Mice brains after oral administration of 58.33 mg/kg detected in the form of AZT after 8 hr; format: functional
Mus musculus [35] = assay: In Vivo detection in Mice plasma after oral administration of 58.33 mg/kg detected in the form of AZT 5`-P after 4 hr; format: functional, organism-based; parameters: dose 58.33 mg/kg
Mus musculus [36] = assay: In Vivo detection in Mice brains after oral administration of 58.33 mg/kg detected in the form of AZT phosphodiester 2 after 2 hr; format: functional
Mus musculus [37] = assay: In Vivo detection of total AZT in Mice brains after oral administration of 58.33 mg/kg after 4 hr; format: functional; method in brief: as §3
Mus musculus [38] = assay: In Vivo detection in Mice plasma after oral administration of 58.33 mg/kg detected in the form of AZT 5`-P after 0.5 hr; format: functional, organism-based; parameters: dose 58.33 mg/kg
Mus musculus [39] = assay: In Vivo detection in Mice brains after oral administration of 58.33 mg/kg detected in the form of AZT after 0.5 hr; format: functional

Work on Cc1cn([C@H]2C[C@H](N=[N+]=[N-])[C@@H](COP(=O)(O)OCCO[C@H]3O[C@H](CO)[C@@H](O)[C@H](O)[C@@H]3O)O2)c(=O)[nH]c1=O yielded a Plasma content (Mus musculus [1]) of 0 nM ml-1, a Brain content (Mus musculus [2]) of 1.2 nmol/g and an Internalisation (Mus musculus [3]) of 0.1%. For the same molecule, the Plasma content (Mus musculus [4]) was 0 nM ml-1, the Brain content (Mus musculus [5]) was 5.8 nM ml-1 and the Plasma content (Mus musculus [6]) was 26.8 nM ml-1. For the same molecule, the Plasma content (Mus musculus [7]) was 43.5 nM ml-1, the Brain content (Mus musculus [8]) was 0.9 nmol/g and the Brain content (Mus musculus [9]) was 68.1 nM ml-1. The Plasma content (Mus musculus [10]) was 0 nM ml-1, the Brain content (Mus musculus [11]) was 59.3 nmol/g and the Brain content (Mus musculus [12]) was 56.5 nmol/g. For the same molecule, the Brain content (Mus musculus [13]) was 16.5 nM ml-1, the Brain content (Mus musculus [14]) was 97.7 nmol/g and the Plasma content (Mus musculus [15]) was 5.7 nM ml-1. For the same molecule, the Plasma content (Mus musculus [16]) was 17.9 nM ml-1, the Brain content (Mus musculus [17]) was 8.3 nM/g and the Plasma content (Mus musculus [18]) was 5.2 nM ml-1. It also gave a Plasma content (Mus musculus [19]) of 26.8 nM ml-1.
CCCCCCCCCCCCCCCCOP(=O)(OCCO[C@H]1O[C@H](CO)[C@@H](O)[C@H](O)[C@@H]1O)OCC1OC(n2cc(C)c(=O)[nH]c2=O)CC1N=[N+]=[N-] (stereo partly specified) showed a Brain content (Mus musculus [20]) of 58.6 nmol/g, a Brain content (Mus musculus [21]) of 36.7 nmol/g and a Brain content (Mus musculus [22]) of 0 nmol/g. It also gave a Brain content (Mus musculus [23]) of 156.7 nM ml-1, a Plasma content (Mus musculus [24]) of 0 nM ml-1 and a Brain content (Mus musculus [25]) of 87.9 nM ml-1. For the same molecule, the Brain content (Mus musculus [26]) was 81.3 nmol/g, the Brain content (Mus musculus [27]) was 0 nmol/g and the Internalisation (Mus musculus [3]) was 6.24%. The External nucleoside (Mus musculus [28]) was 9100 nM/g, the Plasma content (Mus musculus [29]) was 14.2 nM ml-1 and the Plasma content (Mus musculus [30]) was 4 nM ml-1. The Plasma content (Mus musculus [31]) was 0 nM ml-1, the Brain content (Mus musculus [32]) was 1.4 nmol/g and the Plasma content (Mus musculus [33]) was 0 nM ml-1. It also gave a Brain content (Mus musculus [34]) of 2 nmol/g, a Plasma content (Mus musculus [35]) of 3 nM ml-1 and a Brain content (Mus musculus [36]) of 5.2 nmol/g. For the same molecule, the Brain content (Mus musculus [37]) was 122 nmol/g, the Plasma content (Mus musculus [38]) was 12.1 nM ml-1 and the Brain content (Mus musculus [17]) was 567.8 nM/g. For the same molecule, the Brain content (Mus musculus [39]) was 1.5 nmol/g.
